# According to ChEMBL document CHEMBL3351380, “Antioxidant and antimicrobial studies on fused-ring pyrazolones and isoxazolones” (Bioorg Med Chem, 2014):
# Activity calls are given as the source filed them. The rule behind the calls is not given here.
# Columns and labels:
# [1] = test system: Candida albicans; assay: Antifungal activity against Candida albicans assessed as zone of inhibition at 100 ug/ml by agar well diffusion method; type: functional; settings: for zone of inhibition at 100 µg/mL: read-out: IZ
# Outline: (§1)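 For the agar well diffusion screen, samples at 100 µg/mL were made from a stock of 10 mg in 1 mL EtOH diluted 1:1 (v/v) with Mueller-Hinton medium. The zone of inhibition was scored as 5–10 mm poor, 10–15 moderate, 15–20 good and 20–25 very good. Gentamycin and nystatin were the reference drugs. Strains were confirmed at the University of Botswana microbiology laboratory.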
# [2] = Antioxidant activity assessed as DPPH radical scavenging activity after 30 mins by spectrophotometry; type: physicochemical
# Outline: (§2)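 DPPH (0.51 mM in methanol) was mixed 1:1 by volume with the compound at several concentrations (100, 50, 25 … µg/mL range). Absorbance was read against a control, and % inhibition = (A0−As)/A0 ×100. Readings were taken at 30 min and 3 h, with ascorbic acid as the reference. Triplicate measurements.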
# [3] = Antioxidant activity assessed as DPPH radical scavenging activity after 3 hrs by spectrophotometry; type: physicochemical; outline: as §2
# [4] = test system: Pseudomonas aeruginosa; assay: Antimicrobial activity against Pseudomonas aeruginosa NCIMB 8295 by agar well diffusion method; type: functional
# [5] = test system: Staphylococcus aureus; assay: Antimicrobial activity against Staphylococcus aureus ATCC 25923 by agar well diffusion method; type: functional
# [6] = test system: Escherichia coli; assay: Antimicrobial activity against Escherichia coli ATCC 8739 assessed as zone of inhibition at 100 ug/ml by agar well diffusion method; type: functional; settings: for zone of inhibition at 100 µg/mL: read-out: IZ; outline: as §1
# [7] = test system: Escherichia coli; assay: Antimicrobial activity against Escherichia coli ATCC 8739 by agar well diffusion method; type: functional
# [8] = test system: Bacillus subtilis; assay: Antimicrobial activity against Bacillus subtilis NCIB 3610 by agar well diffusion method; type: functional; settings: subsp. subtilis str. NCIB 3610
# [9] = test system: Candida albicans; assay: Antifungal activity against Candida albicans by agar well diffusion method; type: functional
# [10] = test system: Pseudomonas aeruginosa; assay: Antimicrobial activity against Pseudomonas aeruginosa NCIMB 8295 assessed as zone of inhibition at 100 ug/ml by agar well diffusion method; type: functional; settings: for zone of inhibition at 100 µg/mL: read-out: IZ; outline: as §1
# [11] = Metal chelating activity of the compound assessed as formation of iron complex after 20 mins by spectrophotometry; type: physicochemical
# Outline: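 Fe2+ chelation was measured by disruption of the o-phenanthroline–Fe2+ complex. O-phenanthroline (0.05% in methanol) and FeCl2 (0.1%) were mixed with the sample at various concentrations and held at room temperature for 20 min, then read at 510 nm. EDTA was the standard chelator. % chelation = (Acontrol−Asample)/Acontrol ×100, and IC50 came from plots of % chelation versus concentration. Triplicates.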
# [12] = test system: Staphylococcus aureus; assay: Antimicrobial activity against Staphylococcus aureus ATCC 25923 assessed as zone of inhibition at 100 ug/ml by agar well diffusion method; type: functional; settings: for zone of inhibition at 100 µg/mL: read-out: IZ; outline: as §1
# [13] = test system: Bacillus subtilis; assay: Antimicrobial activity against Bacillus subtilis NCIB 3610 assessed as zone of inhibition at 100 ug/ml by agar well diffusion method; type: functional; settings: for Activity: subsp. subtilis str. NCIB 3610; for zone of inhibition at 100 µg/mL: subsp. subtilis str. NCIB 3610, read-out: IZ; outline: as §1
Compound,Activity [1],IC50 [2],IC50 [3],MIC [4],MIC [5],Activity [6],MIC [7],MIC [8],MIC [9],Activity [10],IC50 [11],Activity [12],Activity [13],zone of inhibition at 100 µg/mL [13],zone of inhibition at 100 µg/mL [1],zone of inhibition at 100 µg/mL [6],zone of inhibition at 100 µg/mL [10],zone of inhibition at 100 µg/mL [12]
CCOC(=O)C1C(=O)C=C(c2ccccc2)CC1c1cccc([N+](=O)[O-])c1 (stereo unspecified),inactive,165.21 µg/mL,143.6 µg/mL,inactive,inactive,inactive,inactive,inactive,inactive,inactive,1028.57 µg/mL,inactive,inactive,,,,,
CCOC(=O)C1C(=O)C=C(c2ccc(OC)cc2OC)CC1c1cccc([N+](=O)[O-])c1 (stereo unspecified),inactive,195.65 µg/mL,95.43 µg/mL,inactive,inactive,inactive,inactive,inactive,inactive,inactive,1006.67 µg/mL,inactive,inactive,,,,,
O=C(O)CN(CCN(CC(=O)O)CC(=O)O)CC(=O)O [EDETIC ACID],,,,,,,,,,,50.98 µg/mL,,,,,,,
O=C1O[C@H]([C@@H](O)CO)C(O)=C1O [ASCORBIC ACID],,37.78 µg/mL,25.26 µg/mL,,,,,,,,,,,,,,,
COc1ccc(C2=CC3=NNC(=O)C3C(c3cccc([N+](=O)[O-])c3)C2)c(OC)c1 (stereo unspecified),inactive,88.75 µg/mL,39.67 µg/mL,inactive,inactive,inactive,inactive,2.5 µg/mL,inactive,inactive,84.39 µg/mL,inactive,,9 mm,,,,
COc1ccc(C(=O)/C=C/c2cccc([N+](=O)[O-])c2)cc1,,135.27 µg/mL,92.46 µg/mL,,,,,,,,97.32 µg/mL,,,,,,,
CCOC(=O)C1C(=O)C=C(c2ccc(O)cc2)CC1c1cccc([N+](=O)[O-])c1 (stereo unspecified),,175 µg/mL,86.67 µg/mL,inactive,inactive,inactive,inactive,2.5 µg/mL,2.5 µg/mL,inactive,1014 µg/mL,inactive,,12 mm,13 mm,,,
O=C1ON=C2C=C(c3cccs3)CC(c3cccc([N+](=O)[O-])c3)C12 (stereo unspecified),,309.29 µg/mL,197.78 µg/mL,2.5 µg/mL,2.5 µg/mL,,2.5 µg/mL,1.25 µg/mL,1.25 µg/mL,,675.67 µg/mL,,,14 mm,15 mm,13 mm,11 mm,12 mm
O=C(/C=C/c1cccc([N+](=O)[O-])c1)c1cccs1,,112.29 µg/mL,90.73 µg/mL,,,,,,,,1029.41 µg/mL,,,,,,,
O=C1NN=C2C=C(c3cccs3)CC(c3cccc([N+](=O)[O-])c3)C12 (stereo unspecified),,100.61 µg/mL,63.78 µg/mL,2.5 µg/mL,2.5 µg/mL,,2.5 µg/mL,0.313 µg/mL,0.313 µg/mL,,86.96 µg/mL,,,22 mm,23 mm,11 mm,10 mm,9 mm
O=C1NN=C2C=C(c3ccc(Br)cc3)CC(c3cccc([N+](=O)[O-])c3)C12 (stereo unspecified),,103.6 µg/mL,77.89 µg/mL,inactive,2.5 µg/mL,inactive,inactive,2.5 µg/mL,2.5 µg/mL,inactive,106.36 µg/mL,,,13 mm,10 mm,,,13 mm
O=C1ON=C2C=C(c3ccccc3)CC(c3cccc([N+](=O)[O-])c3)C12 (stereo unspecified),,312.28 µg/mL,215.71 µg/mL,2.5 µg/mL,inactive,inactive,inactive,inactive,2.5 µg/mL,,750.45 µg/mL,inactive,inactive,,10 mm,,11 mm,
O=C(/C=C/c1cccc([N+](=O)[O-])c1)c1ccc(O)cc1,,92.75 µg/mL,40.67 µg/mL,,,,,,,,84.09 µg/mL,,,,,,,
COc1ccc(C2=CC3=NOC(=O)C3C(c3cccc([N+](=O)[O-])c3)C2)cc1 (stereo unspecified),inactive,258.75 µg/mL,118.69 µg/mL,inactive,inactive,inactive,inactive,2.5 µg/mL,inactive,inactive,704.31 µg/mL,inactive,,12 mm,,,,
COc1ccc(C2=CC3=NNC(=O)C3C(c3cccc([N+](=O)[O-])c3)C2)cc1 (stereo unspecified),inactive,86.74 µg/mL,38.38 µg/mL,inactive,inactive,inactive,inactive,2.5 µg/mL,inactive,inactive,85.58 µg/mL,inactive,,11 mm,,,,
COc1ccc(C(=O)/C=C/c2cccc([N+](=O)[O-])c2)c(OC)c1,,133.57 µg/mL,96.22 µg/mL,,,,,,,,95.13 µg/mL,,,,,,,
O=C(/C=C/c1cccc([N+](=O)[O-])c1)c1ccc(Br)cc1,,170 µg/mL,122.8 µg/mL,,,,,,,,202.56 µg/mL,,,,,,,
GENTAMICIN,,,,< 0.02 µg/mL,< 0.02 µg/mL,,< 0.02 µg/mL,< 0.02 µg/mL,,,,,,,,,,
NYSTATIN,,,,,,,,,< 0.02 µg/mL,,,,,,,,,
O=C(/C=C/c1cccc([N+](=O)[O-])c1)c1ccccc1,,165.21 µg/mL,112.5 µg/mL,,,,,,,,104.76 µg/mL,,,,,,,
